{"source": "ChEMBL document CHEMBL1152945", "about": "“Synthesis and biological activity of a fluorescent schweinfurthin analogue” (Bioorg Med Chem, 2009)", "key": {"SF-295 [1]": {"test_system": "SF-295", "test": "Inhibition of ROCK in human SF295 cells assessed as change in morphology at 10 uM after 24 hrs using DAPI staining by multi-photon microscopy", "format": "cell-based", "procedure,_shortened": "(§1)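 Cells grown on sterile coverslips to 65% confluency, then treated. Then fixed in 3.7% formaldehyde for 15 min, permeabilized in 0.2% Triton X-100 for 4 min, blocked in 1% BSA for 30 min and stained 20 min with phalloidin for F-actin. Mounted in DAPI-containing medium, imaged by multi-photon microscopy. SF-295 kept in RPMI 1640; A549 in F-12; both with 10% FCS.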"}, "SF-295 [2]": {"test_system": "SF-295", "test": "Cytotoxicity against human SF295 cells after 44 hrs by MTT assay", "format": "functional, cell-based", "details": "SF-295, 44 h", "procedure,_shortened": "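SF-295 glioblastoma cells grown in RPMI 1640 with 10% fetal calf serum and pen-strep at 37 °C, 5% CO2. Plated in 24-well plates and dosed at 65% confluency. Thiazolyl blue tetrazolium added 44 h after treatment. At 48 h, HCl/Triton X-100/isopropanol solubiliser added, then overnight at 37 °C with gentle agitation. Absorbance read at 540 nm, 630 nm reference.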"}, "A549 [3]": {"test_system": "A549", "test": "Cytotoxicity against human A549 cells after 44 hrs by MTT assay", "format": "functional, cell-based", "procedure,_shortened": "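A549 cells in F-12 medium with 10% fetal calf serum and pen-strep, 37 °C, 5% CO2, treated in 24-well plates at 65% confluency. MTT added 44 h after treatment; at 48 h, solubilizer (HCl, Triton X-100, isopropanol) added, overnight at 37 °C with gentle agitation. Absorbance read at 540 nm with 630 nm reference.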"}, "SF-295 [4]": {"test_system": "SF-295", "test": "Effect on morphology of human SF295 cells at 500 nM after 24 hrs using DAPI staining by multi-photon microscopy", "format": "functional, cell-based", "procedure,_shortened": "as §1"}, "A549 [5]": {"test_system": "A549", "test": "Effect on morphology of human A549 cells at 500 nM after 24 hrs using DAPI staining by multi-photon microscopy", "format": "functional, cell-based", "procedure,_shortened": "as §1"}, "A549 [6]": {"test_system": "A549", "test": "Effect on morphology of human A549 cells at 500 nM after 48 hrs using DAPI staining by multi-photon microscopy", "format": "functional, cell-based", "procedure,_shortened": "as §1"}, "SF-295 [7]": {"test_system": "SF-295", "test": "Effect on cytosolic localization in human SF295 cells assessed as increase in fluorescence intensity at 100 nM by fluorescence microscopy", "format": "functional, cell-based", "procedure,_shortened": "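SF-295 cells on sterile coverslips at 65% confluency, treated for varied intervals across a concentration range. Washed three times in complete medium to remove compound, mounted right away, and live compound fluorescence imaged by multi-photon microscopy against untreated-cell autofluorescence.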"}, "SF-295 [8]": {"test_system": "SF-295", "test": "Effect on morphology of human SF295 cells at 500 nM after 48 hrs using DAPI staining by multi-photon microscopy", "format": "functional, cell-based", "procedure,_shortened": "as §1"}, "SF-295 [9]": {"test_system": "SF-295", "test": "Effect on morphology of human SF295 cells assessed as induction of ruffled F-actin at 10 uM after 24 hrs using DAPI staining by multi-photon microscopy", "format": "functional, cell-based", "procedure,_shortened": "as §1"}, "A549 [10]": {"test_system": "A549", "test": "Effect on morphology in human A549 cells assessed as induction of ruffled F-actin at 10 uM after 24 hrs using DAPI staining by multi-photon microscopy", "format": "functional, cell-based", "procedure,_shortened": "as §1"}, "SF-539": {"test_system": "SF-539", "test": "Cytotoxicity against human SF539 cells after 44 hrs by MTT assay", "format": "functional", "details": "SF-539, 44 h"}, "SNB-75": {"test_system": "SNB-75", "test": "Cytotoxicity against human SNB75 cells after 44 hrs by MTT assay", "format": "functional", "details": "SNB-75, 44 h"}}, "note": "Active and inactive are the calls of the source. The rule behind the calls is not given here.", "data": [{"smiles": "COc1cc(/C=C/c2cc(O)c(C/C=C(\\C)CCC=C(C)C)c(O)c2)cc2c1O[C@]1(C)CC[C@@H](O)C(C)(C)[C@H]1C2", "values": [{"measurement": "Activity", "setting": "SF-295 [1]", "result": "Active"}]}, {"smiles": "COc1cc(/C=C/c2cc(O)c(/C=C/c3cccc(O)c3)c(O)c2)cc2c1O[C@]1(C)CC[C@@H](O)C(C)(C)[C@H]1C2", "values": [{"measurement": "IC50", "setting": "SF-295 [2]", "result": 800, "unit": "nM"}, {"measurement": "Activity", "setting": "A549 [3]", "result": "Active"}, {"measurement": "Activity", "setting": "SF-295 [4]", "result": "inactive"}, {"measurement": "Activity", "setting": "A549 [5]", "result": "inactive"}, {"measurement": "Activity", "setting": "A549 [6]", "result": "inactive"}, {"measurement": "Activity", "setting": "SF-295 [7]", "result": "Active"}, {"measurement": "Activity", "setting": "SF-295 [1]", "result": "Active"}, {"measurement": "Activity", "setting": "SF-295 [8]", "result": "Active"}]}, {"smiles": "C[C@@H](N)[C@H]1CC[C@H](C(=O)Nc2ccncc2)CC1", "values": [{"measurement": "Activity", "setting": "SF-295 [9]", "result": "Active"}, {"measurement": "Activity", "setting": "A549 [10]", "result": "Active"}]}, {"smiles": "CC(C)=CCC/C(C)=C/Cc1c(O)cc(/C=C/c2cc(O)c3c(c2)C[C@@H]2C(C)(C)[C@H](O)[C@H](O)C[C@@]2(C)O3)cc1O", "note": "[SCHWEINFURTHIN A]", "values": [{"measurement": "GI50", "setting": "SF-295 [2]", "result": 11, "unit": "nM"}, {"measurement": "GI50", "setting": "SF-539", "result": 10, "unit": "nM"}, {"measurement": "GI50", "setting": "SNB-75", "result": 15, "unit": "nM"}]}]}
